Experimental data: ChEMBL document CHEMBL3526056, “Characterization of in vitro glucuronidation clearance of a range of drugs in human kidney microsomes: comparison with liver and intestinal glucuronidation and impact of albumin” (Drug Metab Dispos, 2012)

How the values were obtained:
[1] = target: T1, UDP-glucuronosyltransferase 2B7 (Homo sapiens, UniProt P16662); assay: Drug metabolism in human intestinal microsomes assessed as UGT2B7-mediated unbound intrinsic glucuronidation clearance at 1 uM after 30 to 60 mins by LC-MS/MS analysis; type: ADME, Intestine
T1 sequence (P16662 whole entry): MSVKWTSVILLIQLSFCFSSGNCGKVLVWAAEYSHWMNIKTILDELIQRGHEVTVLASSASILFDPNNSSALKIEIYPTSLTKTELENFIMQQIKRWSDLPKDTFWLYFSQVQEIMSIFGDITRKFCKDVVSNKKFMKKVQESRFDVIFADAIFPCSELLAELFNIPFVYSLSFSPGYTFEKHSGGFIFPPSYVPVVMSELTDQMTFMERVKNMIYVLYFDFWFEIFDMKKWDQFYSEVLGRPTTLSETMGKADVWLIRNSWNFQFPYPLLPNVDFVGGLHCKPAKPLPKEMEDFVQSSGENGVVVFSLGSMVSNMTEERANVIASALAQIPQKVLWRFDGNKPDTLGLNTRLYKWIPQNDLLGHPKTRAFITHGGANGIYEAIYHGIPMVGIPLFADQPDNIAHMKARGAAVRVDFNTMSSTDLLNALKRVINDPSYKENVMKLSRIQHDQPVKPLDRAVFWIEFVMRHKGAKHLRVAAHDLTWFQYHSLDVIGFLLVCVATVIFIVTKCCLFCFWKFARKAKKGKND

[2] = target: T1, UDP-glucuronosyltransferase 2B7; assay: Drug metabolism in human liver microsomes assessed as UGT2B7-mediated unbound intrinsic glucuronidation clearance at 1 uM after 30 to 60 mins by LC-MS/MS analysis in presence of 1% bovine serum albumin; type: ADME
[3] = Fraction unbound in human intestinal microsomes at 1 uM after 30 to 60 mins by LC-MS/MS analysis; type: ADME, Intestine, Microsome
[4] = Unbound intrinsic glucuronidation clearance in human kidney microsomes at 1 uM after 30 to 60 mins by LC-MS/MS analysis in presence of UDP-glucuronosyltransferase and 1% bovine serum albumin; type: ADME, microsome
[5] = Fraction unbound in human plasma
[6] = system: Liver microsome; assay: Fraction unbound in human liver microsomes at 1 uM after 30 to 60 mins by LC-MS/MS analysis in presence of 1% bovine serum albumin; type: ADME; conditions: microsomes, 1 µM
[7] = Fraction unbound in human liver microsomes at 1 uM after 30 to 60 mins by LC-MS/MS analysis; type: ADME
[8] = target: T1, UDP-glucuronosyltransferase 2B7; assay: Drug metabolism in human kidney microsomes assessed as UGT2B7-mediated unbound intrinsic glucuronidation clearance at 1 uM after 30 to 60 mins by LC-MS/MS analysis in presence of 1% bovine serum albumin; type: ADME
[9] = Unbound intrinsic glucuronidation clearance in human kidney microsomes at 1 uM after 30 to 60 mins by LC-MS/MS analysis in presence of UDP-glucuronosyltransferase; type: ADME, microsome
Summary of the method: (§1)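 Alamethicin-activated pooled microsomes (HLM 150 donors; HKM 8; HIM 18). Drug at 1 μM final, preincubated 5 min at 37°C in 0.1 M phosphate pH 7.1 with 3.45 mM MgCl2, 1.15 mM EDTA, 115 μM saccharic acid lactone. Started with […] cofactor (5 mM final), 30–60 min. Cofactor-free controls. Parent depletion by LC-MS/MS, single-exponential k. Corrected by HLM-dialysis fu,inc. Duplicates; n=3 (HIM n=1).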

[10] = Fraction unbound in human kidney microsomes at 1 uM after 30 to 60 mins by LC-MS/MS analysis; type: ADME
[11] = system: Liver microsome; assay: Fraction metabolized glucuronidation in human liver microsomes in presence of UDP-glucuronosyltransferase; type: ADME
[12] = Unbound intrinsic glucuronidation clearance in human intestinal microsomes at 1 uM after 30 to 60 mins by LC-MS/MS analysis in presence of UDP-glucuronosyltransferase and 1% bovine serum albumin; type: ADME, Intestine, Microsome
[13] = target: T1, UDP-glucuronosyltransferase 2B7; assay: Drug metabolism in human kidney microsomes assessed as UGT2B7-mediated unbound intrinsic glucuronidation clearance at 1 uM after 30 to 60 mins by LC-MS/MS analysis; type: ADME
[14] = system: Liver microsome; assay: Unbound intrinsic glucuronidation clearance in human liver microsomes at 1 uM after 30 to 60 mins by LC-MS/MS analysis in presence of UDP-glucuronosyltransferase and 1% bovine serum albumin; type: ADME
[15] = Unbound intrinsic glucuronidation clearance in human intestinal microsomes at 1 uM after 30 to 60 mins by LC-MS/MS analysis in presence of UDP-glucuronosyltransferase; type: ADME, Intestine, Microsome; summary of the method: as §1
[16] = system: Liver microsome; assay: Unbound intrinsic glucuronidation clearance in human liver microsomes at 1 uM after 30 to 60 mins by LC-MS/MS analysis in presence of UDP-glucuronosyltransferase; type: ADME; summary of the method: as §1
[17] = Glucuronidation clearance in human liver microsomes; type: ADME
[18] = system: Liver microsome; assay: Fraction metabolized glucuronidation in human liver microsomes in presence of UDP-glucuronosyltransferase and bovine serum albumin; type: ADME
[19] = Glucuronidation clearance in human liver microsomes in presence of bovine serum albumin; type: ADME
[20] = target: T1, UDP-glucuronosyltransferase 2B7; assay: Drug metabolism in human liver microsomes assessed as UGT2B7-mediated unbound intrinsic glucuronidation clearance at 1 uM after 30 to 60 mins by LC-MS/MS analysis; type: ADME
[21] = Renal clearance in human; type: ADME, organism-based, Kidney; conditions: in vivo
[22] = Unbound intrinsic glucuronidation clearance in human intestinal microsomes at 1 uM after 30 to 60 mins by LC-MS/MS analysis in presence of UDP-glucuronosyltransferase and 2% bovine serum albumin; type: ADME, Intestine, Microsome
Summary of the method: (§2)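 Pooled alamethicin-activated human liver, kidney or intestinal microsomes. […] Duplicate incubations of 30–60 min, with no-cofactor controls. Parent depletion read by LC-MS/MS. k from a single-exponential fit, corrected by fu,inc.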

[23] = Ratio of UGT1A8/2B7-mediated unbound intrinsic glucuronidation clearance in human kidney microsomes to UGT1A8/2B7-mediated unbound intrinsic glucuronidation clearance in human intestinal microsomes at 1 uM; type: ADME
Summary of the method: (§3)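 Ratios of mean unbound CLint,UGT, each scaled per g tissue, between pooled liver, kidney and intestinal microsomes. Values come from 1 μM substrate-depletion assays in pH 7.1 phosphate at 37°C, run with or without BSA (1% for acids, 2% for bases/neutral drugs). Corrected for nonspecific binding. Kidney and liver n = 3; intestine n = 1; each in duplicate.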

[24] = Ratio of UGT1A8/2B7-mediated unbound intrinsic glucuronidation clearance in human intestinal microsomes to UGT1A8/2B7-mediated unbound intrinsic glucuronidation clearance in human liver microsomes at 1 uM; type: ADME; summary of the method: as §3
[25] = Ratio of unbound intrinsic glucuronidation clearance in human intestinal microsomes in presence of 2% bovine serum albumin to unbound intrinsic glucuronidation clearance in human intestinal microsomes in absence of bovine serum albumin; type: ADME, Intestine, Microsome
Summary of the method: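 Ratios of mean scaled unbound CLint,UGT (per g tissue) between tissues, or between with and without BSA. Microsomal depletion assays at 1 μM, or 5 μM for propofol, in pH 7.1 phosphate at 37°C, read by LC-MS/MS. Kidney and liver n = 3, intestine n = 1, each in duplicate.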

[26] = Drug metabolism in human intestinal microsomes assessed as UGT1A8/2B7-mediated unbound intrinsic glucuronidation clearance at 1 uM after 30 to 60 mins by LC-MS/MS analysis; type: ADME, Intestine; summary of the method: as §2
[27] = Ratio of UGT1A8/2B7-mediated unbound intrinsic glucuronidation clearance in human kidney microsomes to UGT1A8/2B7-mediated unbound intrinsic glucuronidation clearance in human liver microsomes at 1 uM in presence of 2% bovine serum albumin; type: ADME; summary of the method: as §3
[28] = Unbound intrinsic glucuronidation clearance in human kidney microsomes at 1 uM after 30 to 60 mins by LC-MS/MS analysis in presence of UDP-glucuronosyltransferase and 2% bovine serum albumin; type: ADME, microsome; summary of the method: as §2
[29] = Ratio of UGT1A8/2B7-mediated unbound intrinsic glucuronidation clearance in human kidney microsomes to UGT1A8/2B7-mediated unbound intrinsic glucuronidation clearance in human liver microsomes at 1 uM; type: ADME; summary of the method: as §3
[30] = Drug metabolism in human kidney microsomes assessed as UGT1A8/2B7-mediated unbound intrinsic glucuronidation clearance at 1 uM after 30 to 60 mins by LC-MS/MS analysis in presence of 2% bovine serum albumin; type: ADME; summary of the method: as §2
[31] = Drug metabolism in human liver microsomes assessed as UGT1A8/2B7-mediated unbound intrinsic glucuronidation clearance at 1 uM after 30 to 60 mins by LC-MS/MS analysis; type: ADME; summary of the method: as §2
[32] = Ratio of UGT1A8/2B7-mediated unbound intrinsic glucuronidation clearance in human kidney microsomes to UGT1A8/2B7-mediated unbound intrinsic glucuronidation clearance in human intestinal microsomes at 1 uM in presence of 2% bovine serum albumin; type: ADME; summary of the method: as §3
[33] = Ratio of UGT1A8/2B7-mediated unbound intrinsic glucuronidation clearance in human intestinal microsomes to UGT1A8/2B7-mediated unbound intrinsic glucuronidation clearance in human liver microsomes at 1 uM in presence of 2% bovine serum albumin; type: ADME; summary of the method: as §3
[34] = Drug metabolism in human liver microsomes assessed as UGT1A8/2B7-mediated unbound intrinsic glucuronidation clearance at 1 uM after 30 to 60 mins by LC-MS/MS analysis in presence of 2% bovine serum albumin; type: ADME; summary of the method: as §2
[35] = Drug metabolism in human kidney microsomes assessed as UGT1A8/2B7-mediated unbound intrinsic glucuronidation clearance at 1 uM after 30 to 60 mins by LC-MS/MS analysis; type: ADME; summary of the method: as §2
[36] = system: Liver microsome; assay: Unbound intrinsic glucuronidation clearance in human liver microsomes at 1 uM after 30 to 60 mins by LC-MS/MS analysis in presence of UDP-glucuronosyltransferase and 2% bovine serum albumin; type: ADME; summary of the method: as §2
[37] = Ratio of drug level blood to plasma in human; type: ADME; conditions: blood and plasma
[38] = Clearance in iv dosed human; type: ADME, organism-based; conditions: in vivo
[39] = Fraction unbound in human liver microsomes at 1 uM […] by LC-MS/MS analysis in presence of 2% bovine serum albumin; type: ADME

Molecule Cc1ccc(C)c(OCCCC(C)(C)C(=O)O)c1 [GEMFIBROZIL] has a CL free [1] of 0.492 mL/min/g, a CL free [2] of 73.6 mL/min/g and a fraction unbound at 1 µM [3] of 0.82. For the same molecule, the CL free [4] was 1910 µL/min/mg, the fraction unbound [5] was 0.005 and the Fu [6] was 0.01. It also gave a fraction unbound at 1 µM [7] of 0.9, a CL free [8] of 24.4 mL/min/g and a CL free [9] of 265 µL/min/mg. For the same molecule, the fraction unbound at 1 µM [10] was 0.9, the Drug metabolism [11] was 0.79 and the CL free [12] was 40 µL/min/mg. The CL free [13] was 3.39 mL/min/g, the CL free [14] was 1840 µL/min/mg and the CL free [15] was 23.9 µL/min/mg. It also gave a CL free [16] of 259 µL/min/mg, a CLhep predicted [17] of 0.107 L/h/kg and a Drug metabolism [18] of 0.86. It also gave a CLhep predicted [19] of 0.116 L/h/kg, a CL free [20] of 10.4 mL/min/g and a CL renal [21] of 0.0012 L/h/kg.

For C=CCN1CC[C@]23c4c5ccc(O)c4O[C@H]2C(=O)CC[C@@]3(O)[C@H]1C5 [NALOXONE], the CL free [22] was 14.2 µL/min/mg, the fraction unbound at 1 µM [3] was 1 and the fraction unbound [5] was 0.57. It also gave a fraction unbound at 1 µM [7] of 1, a Ratio [23] of 13.5 and a Ratio [24] of 0.026. For the same molecule, the Ratio [25] was 28, the CL free [9] was 10.9 µL/min/mg and the CL free [26] was 0.01 mL/min/g. The Ratio [27] was 0.304, the CL free [28] was 52.7 µL/min/mg and the fraction unbound at 1 µM [10] was 1. It also gave a Drug metabolism [11] of 0.65, a Ratio [29] of 0.348 and a CL free [30] of 0.675 mL/min/g. For the same molecule, the CL free [31] was 0.402 mL/min/g, the Ratio [32] was 2.31 and the CL free [15] was 0.502 µL/min/mg. The CL free [16] was 10 µL/min/mg, the Ratio [33] was 0.131 and the CL free [34] was 2.22 mL/min/g. The CLhep predicted [17] was 0.846 L/h/kg, the CL free [35] was 0.14 mL/min/g and the Drug metabolism [18] was 0.89. The CLhep predicted [19] was 1.16 L/h/kg, the CL free [36] was 55.6 µL/min/mg and the blood plasma ratio [37] was 1. It also gave a clearance [38] of 1.3 L/h/kg and a fraction unbound at 1 µM [39] of 0.96.
